Results taken from PubChem BioAssay AID809 (SRMLSC, 2007).
Active and inactive are the calls of the source.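 Rule for the calls: active = EC50 for reversing nicotinamide-shortened yeast lifespan at or below a set limit; inactive = EC50 above that limit.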

Tested on: S. cerevisiae DeaD BB579, nicotinamide rescue growth, OD615 48 h
Assay: rescue of nicotinamide-suppressed growth of yeast BB579, dose response, yeast lifespan extension project, S. cerevisiae (AID 809)
In short: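 System: Saccharomyces cerevisiae DeaD strain BB579, log-phase cells | Buffer or medium: CSMM-D glucose restrictive medium | Timing: 4 h pre-incubation, 48 h exposure at 30 °C | Technique: OD615 absorbance | Evaluation: Culture growth as lifespan proxy | Compound: 0.078–10 µM compound, 0.5% DMSO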

With `CCOC(=O)c1cnc(-c2ccccc2)nc1Oc1ccc(Cl)cc1` the EC50 was > 10 µM (inactive).
`COc1cccc(C2CC3C(=O)C=CC2N3Cc2ccccc2)c1` (stereo not given) showed an EC50 of 6.1 µM.
In the case of `CCOC(=O)COc1ccccc1/C=C\[N+](=O)[O-]`, the EC50 is reported as 1.79 µM.
`CC1=NN(Cc2ccccc2)C(=O)C1C(c1ccccc1)C(C#N)C#N` (stereo not given) was tested, and the EC50 was > 10 µM (inactive).
`CCCCCCN1CC(C(=O)OCC)C(=O)C1=O` (stereo not given) gave an EC50 of 4.74 µM.
With `CC(C)Cn1c(=O)c(C(=O)Nc2cnccn2)c(O)c2ccccc21` the EC50 was 9.1 µM.
`CC(C)=C1C(=O)NN(c2ccc(C)c(Cl)c2)C1=O` showed an EC50 of 9.85 µM.
In the case of `C[C@]12CC[C@@H](O)C[C@@H]1CC[C@@H]1[C@@H]2CC[C@]2(C)[C@@H](O)CC[C@@H]12`, the EC50 is reported as > 10 µM (inactive).
In the case of `Cc1ccc(/C(O)=C2\C(=O)C(=O)N(c3cc(C)on3)C2c2cccc(Cl)c2)cc1` (stereo not given), the EC50 is reported as 9.72 µM.
In the case of `CC(=O)[C@H]1[C@H](c2cccc(Cl)c2)C(C#N)(C#N)[C@@H]2c3ccccc3C=CN21`, the EC50 is reported as 8.71 µM.
In the case of `CCOC(=O)c1c(C)oc2c1c(C(c1cccnc1)N1CCOCC1)c(O)c1ccccc12` (stereo not given), the EC50 is reported as > 10 µM (inactive).
Molecule `Fc1cccc2sc(Nc3nnc(-c4ccco4)o3)nc12` has an EC50 of 0.24 µM.
With `N#Cc1ccc(-c2ccc(OCC(=O)NCCc3ccccc3)cc2)cc1` the EC50 was > 10 µM (inactive).
With `Cn1c(=O)c(=O)n(C)c2cc(S(=O)(=O)N3CCN(Cc4ccccc4)CC3)ccc21` the EC50 was > 10 µM (inactive).
`O=C(N/N=C/c1ccc(F)cc1)c1c(O)c2ccccc2[nH]c1=O` gave an EC50 of 2.22 µM.
For `O=C(NCc1ccco1)c1cc(C(=O)C2CCCCC2)c[nH]1`, the EC50 was > 10 µM (inactive).
For `CCOC(=O)/C(=C/c1ccc(OC(=O)c2ccccc2)cc1)C(C)=O`, the EC50 was 4.96 µM.
Molecule `Cc1[nH]n(-c2ccccc2)c(=O)c1N=Nc1nccs1` has an EC50 of 6 µM.
`Cc1ccc(/C=C/C(=O)C2C(=O)c3ccccc3C2=O)cc1` showed an EC50 of 8.56 µM.
For `CC1CCc2cc(F)cc3c(O)c(C(=O)NCc4ccco4)c(=O)n1c23` (stereo not given), the EC50 was > 10 µM (inactive).
`O=C1C(C2=C(O)c3ccccc3C2=O)=Nc2ccccc21` was tested, and the EC50 was 1.7 µM.
`Nc1cccc2c1C(=O)N(C(=O)c1ccc(Cl)c(S(=O)(=O)N3CCCCCC3)c1)C2=O` showed an EC50 of 7.66 µM.
`CC(C)(C)C(=O)/C(=C/c1cccc([N+](=O)[O-])c1)n1cncn1` showed an EC50 of 3.73 µM.
`CCOC(=O)CSC1=NC(=O)/C(=C/c2ccc(OC)cc2)S1` was tested, and the EC50 was 6.43 µM.
`CCOC(=O)c1nnn(-c2nonc2N)c1CN1CCc2ccccc2C1` gave an EC50 of 9.77 µM.
For `CCOc1cc(/C=C\[N+](=O)[O-])ccc1OCC(=O)Nc1ccccc1C`, the EC50 was > 10 µM (inactive).
`COC(=O)CC1=NN(c2ccccc2)C(=O)/C1=C\c1ccc(OC)cc1` was tested, and the EC50 was > 10 µM (inactive).
For `CCOc1ccc(/C=C2/C(=O)NC(=O)N(CCc3ccc(F)cc3)C2=O)cc1`, the EC50 was > 10 µM (inactive).
`CCc1nnc(N2C(=O)c3ccc(Oc4ccc([N+](=O)[O-])cc4)cc3C2=O)s1` was tested, and the EC50 was > 10 µM (inactive).
In the case of `CN(C)C1(c2nnnn2CCOC(=O)Nc2ccc(Cl)cc2)CCCCC1`, the EC50 is reported as > 10 µM (inactive).
In the case of `CC1(C)Oc2ccccc2OC1(O)c1ccc2ccccc2n1` (stereo not given), the EC50 is reported as > 10 µM (inactive).
`COc1cccc(CSc2nc3ccccc3cc2C=O)c1` showed an EC50 of 8.96 µM.
`CCn1ncc(/C=N/NC(=O)c2ccc3c(c2)OCO3)c1C` was tested, and the EC50 was > 10 µM (inactive).
For `CCCCn1c(=O)c(C(=O)Nc2cnccn2)c(O)c2ccccc21`, the EC50 was 3.01 µM.
`COc1c(Br)cc(Br)cc1/C=N/n1c(C)nnc1C` was tested, and the EC50 was > 10 µM (inactive).
For `Oc1ccc2ccccc2c1C=Nc1ccc(N2CCOCC2)cc1`, the EC50 was > 10 µM (inactive).
Molecule `O=C(NC(=S)NNC(=O)c1ccccc1O)c1ccco1` has an EC50 of 6.02 µM.
For `CCc1nc(SCC(=O)c2ccc3c(c2)OCCO3)c2ccccc2n1`, the EC50 was > 10 µM (inactive).
`CC1CCCN(c2nc3ccccc3nc2C(C#N)C(=O)OC2CCCCC2)C1` (stereo not given) was tested, and the EC50 was > 10 µM (inactive).
For `O=C1C(=C(O)c2ccccc2)C(=O)c2ccccc21`, the EC50 was > 10 µM (inactive).
In the case of `C=CCn1c(O)c(C(CC)=NCCN2CCOCC2)c(=O)[nH]c1=O`, the EC50 is reported as > 10 µM (inactive).
In the case of `CCOC(=O)CN1C(=O)N[C@H](c2ccc(Br)cc2)C(C(C)=O)=C1C`, the EC50 is reported as > 10 µM (inactive).
For `O=C(O)c1cccc2c1C(=O)N(C1CCCCC1)C2`, the EC50 was 4.22 µM.
For `O=C(/C(=C/O)N=Nc1ccc(Cl)cc1)c1ccncc1`, the EC50 was 2.64 µM.
`O=[N+]([O-])c1c(C(Cl)Cl)nn(-c2ccccc2)c1N1CCCC1` showed an EC50 of 7.47 µM.
